Compound activity deposited in PubChem by several laboratories.
Compounds with a hit are over-represented: about 1.4% of the library has one in this group of screens.
UBC9 SUMO inh: SUMOylation inhibition | P63279 | inhibition, % at 35 µM | AID 2006 | HTRF SUMOylation assay, SAE1/SAE2 + UBC9, in vitro | 0.36% of 290,000 active; in the data active = inhibition above about 50%, passing the limit was not always enough
CTSL1 counter: cathepsin L1 inhibition, PFM18AAP counter-screen; recombinant F. hepatica cathepsin L1, Z-Leu-Arg-MCA fluorescence; inhibition, % at 5.96 µM; 0.49% of 300,000 active; AID 1906;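 active = inhibition above the mean of all tested compounds plus 3 SD, set per screening campaign, cut at about 17% in these data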;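 also: 0% = plate median of test compound wells and 100% = 1 µM Z-Phe-Ala-diazomethylketone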
UCH37 inh: inhibitors of human deubiquitinating enzyme UCH37 | Q9Y5K5 | purified proteasome/UCH37, Ub-AMC cleavage fluorescence | inhibition, % (test concentration not listed) | 0.33% of 330,000 active;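 active = mean inhibition over replicate wells above about 20%, limit read from the data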;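 also: 0% = compound-free wells with enzyme and 100% = wells lacking proteasome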
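Material: human UCH37 enzyme supplied as purified proteasome complex / Amount: 0.15 nM proteasome as dispensed / Buffer or medium: pH 7.4 Tris-HCl (50 mM) with ovalbumin, ATP-MgCl2, DTT / Times: preincubation 30 min, reaction 25 min, room temperature / Technique: AMC fluorescence from Ub-AMC cleavage, excitation 355 nm, emission 460 nm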
Neddylation inh: inhibitors of human cullin neddylation | P61081+Q13564 | 0.58% of 360,000 active | TR-FRET cullin neddylation, biochemical | inhibition, % at 25 µM; in the data active = inhibition above about 36%
Target sequence (P61081 whole entry, looked up): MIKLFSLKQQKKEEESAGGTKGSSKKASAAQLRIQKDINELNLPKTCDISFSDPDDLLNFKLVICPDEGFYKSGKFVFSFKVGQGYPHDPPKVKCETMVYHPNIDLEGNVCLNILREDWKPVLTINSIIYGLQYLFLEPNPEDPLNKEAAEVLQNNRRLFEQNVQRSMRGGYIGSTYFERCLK
Target sequence (Q13564 whole entry, looked up): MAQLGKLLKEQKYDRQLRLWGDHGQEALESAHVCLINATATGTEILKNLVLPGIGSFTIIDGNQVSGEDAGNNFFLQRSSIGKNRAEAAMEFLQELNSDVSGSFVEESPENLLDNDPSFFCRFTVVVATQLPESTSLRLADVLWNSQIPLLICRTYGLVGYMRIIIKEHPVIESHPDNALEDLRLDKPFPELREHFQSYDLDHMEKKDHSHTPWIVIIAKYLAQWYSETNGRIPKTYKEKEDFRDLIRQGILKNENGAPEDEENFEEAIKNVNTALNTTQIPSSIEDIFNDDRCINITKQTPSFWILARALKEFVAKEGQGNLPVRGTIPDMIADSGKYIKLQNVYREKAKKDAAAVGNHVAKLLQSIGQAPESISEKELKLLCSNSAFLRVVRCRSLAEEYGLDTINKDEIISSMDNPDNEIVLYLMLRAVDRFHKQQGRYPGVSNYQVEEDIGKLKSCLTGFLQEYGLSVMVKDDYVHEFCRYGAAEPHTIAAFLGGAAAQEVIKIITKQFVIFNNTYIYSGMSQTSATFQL
Active calls of the source: *; i = inactive; . = no result shown.

SMILES	UBC9 SUMO inh	CTSL1 counter	UCH37 inh	Neddylation inh
Cc1[nH]c2ccccc2c1C=NNc1nc(N2CCCCC2)nc(N2CCCCC2)n1	.	.	4.6	.
CC(C)N(C(=O)Cn1cc(S(=O)(=O)CC(=O)NCCc2ccccc2)c2ccccc21)C(C)C	.	.	.	-4.0
C=CCn1c(SCC(C)=O)nc2scc(-c3ccco3)c2c1=O	21.7	23.2*	2.5	2.5
CS(=O)(=O)N(CC(=O)NN=Cc1cc2c(cc1Br)OCO2)c1ccccc1Br	.	.	4.5	.
COCCNC(=S)NN=Cc1ccc2c(c1)OCCO2	.	.	13.1	.
O=C1c2cc(F)ccc2-n2c1nc1ccccc1c2=O	11.0	16.9*	.	-36.8
Nc1cc(C(=O)OCC(=O)N2CCOCC2)ccc1Cl	22.5	-3.4	-27.3	26.6
COCCNC(=O)/C(C#N)=C/c1c(N2CCN(c3ccccc3)CC2)nc2ccccn2c1=O	15.2	4.3	-13.5	.
O=C(N/N=C/C=C/c1ccccc1)c1cccc(Br)c1	2.0	17.7*	.	-15.4
O=C(Nc1cccc2nsnc12)c1ccc(-c2ccc(Br)cc2)o1	73.0*	2.0	-17.2	.
Cc1ccc2nc(C)c(=NO)c(C)nc2c1	.	.	0.1	.
CCc1ccc(S(=O)(=O)N=C2C=CC(=O)c3ccccc32)cc1	.	.	7.7	.
O=C(COc1ccccc1[N+](=O)[O-])N(Cc1ccco1)C1CCS(=O)(=O)C1 (stereo not given)	3.8	25.3*	1.0	-2.5
COC(=O)C1CCCCN1C(=O)c1cc(COc2cccc3cccnc23)on1 (stereo not given)	20.3	-1.6	-7.9	32.5
CCN(CC(=O)NC(C)(C)C)C(=O)CN1c2cccc3cccc(c23)S1(=O)=O	21.9	3.0	-92.9	51.0*
O=P(C(=NO)Sc1ccccc1)(N1CCOCC1)N1CCOCC1	.	.	1.7	.
O=C1N=c2ccc(Br)cc2=C1c1sc(=S)n(NS(=O)(=O)c2ccccc2)c1O	16.5	27.8*	2.6	-3.3
CCOc1c(Cl)cc(/C=N/NC(N)=S)cc1OC	7.1	25.9*	.	-11.2
COC(=O)c1ccc(-n2c(C)cc(C=NNc3nc(C)cc(=O)[nH]3)c2C)cc1	.	.	-21.4	.
C(=N\N1CCN(Cc2ccccc2)CC1)/c1ccc(-c2ccccc2)cc1	7.5	17.4*	.	7.5
Clc1ccc(Cn2c(/C=C/c3ccco3)nc3ccccc32)cc1	41.4	0.4	-126.1	.
O=S(=O)(c1ccc(S(=O)(=O)N2CCN(C3CCCCC3)CC2)cc1)N1CCCCCC1	-4.5	.	-1.2	1.9
COC(=O)c1cccc(N2C(=O)C(Cl)=C(N3CCOCC3)C2=O)c1	5.7	31.8*	2.8	-19.8
CC(=O)c1sc2nc(-c3ccco3)ccc2c1N	70.3*	8.4	-29.2	81.8*
COc1ccc(-c2cc(C(=O)Nc3ccc(S(N)(=O)=O)cc3)c3ccccc3n2)cc1OC	36.9	0.5	-116.2	.
SMILES	UBC9 SUMO inh	CTSL1 counter	UCH37 inh	Neddylation inh
COc1cc(C=NNC(=O)CCC(=O)Nc2ccc(Br)cc2)ccc1O	.	.	1.1	.
CC(=O)C(=NNc1ccccc1Cl)Sc1nnc(-c2ccccc2)n1-c1ccccc1	.	.	3.3	.
O=C1/C(=C/C=C/c2ccco2)SC(=S)N1c1ccc(O)cc1	64.4*	0.2	4.9	-9.3
C=CCN(CC=C)C(=S)Nc1ccc2nsnc2c1	87.2	-0.9	4.9	27.6
N#CC(=NO)c1nc2ccccc2s1	.	.	14.3	.
O=C(Cc1ccc(Cl)cc1)Nc1ccc2c(c1)C(=O)NC2=O	19.6	-0.3	-46.7	51.3*
Cc1cc(C)c(NC(=O)c2ccccc2CCc2ccccc2)c(C)c1	-3.0	17.1*	2.6	33.5
O=c1c(-c2ccc(Cl)cc2)coc2c(CN3CCOCC3)c(O)ccc12	37.8	0.4	-222.0	.
O=C(O)c1ccc(NN=Cc2cn(-c3ccccc3)nc2-c2cccs2)cc1	.	.	-56.1	.
COc1cc(OC)cc(-n2c3nc4ccccc4nc3c3c(=O)n(CC4CCCO4)cnc32)c1 (stereo not given)	6.0	-3.3	.	.
N#CCCn1c(-c2nonc2NC(=O)c2ccccc2Cl)nc2ccccc21	23.3	-4.4	-127.6	13.1
COc1ccc(OC)c(/C=C/C(=O)N(C)CC(=O)Nc2ccc(N3CCOCC3)cc2)c1	.	.	-102.0	59.9*
C#CCOc1c(Cl)cc(/C=N/NC(N)=S)cc1OCC	-0.6	79.8*	.	-1.2
COc1ccccc1NC(=O)C(=O)NN=Cc1ccc([N+](=O)[O-])s1	.	.	2.0	.
COC(=O)C/C=C/[C@@H](C)[C@@H](C=NO[C@@H](C)c1cn([C@H](CO)Cc2ccccc2)nn1)NS(=O)(=O)c1ccc(C)cc1	.	.	2.9	.
O=c1[nH]c(=O)n(-c2cc(Br)c(O)c(Br)c2)cc1Br	2.5	32.8*	1.0	0.3
CCCNC(=O)Cn1c(=O)/c(=C\c2ccc(-c3cccc([N+](=O)[O-])c3)o2)s/c1=C\C(=O)C(C)(C)C	29.1	18.1*	.	-19.8
CCOC(=O)Cn1c2ccccc2c2nc3ccccc3nc21	94.0*	0.4	0.7	.
COc1ccc2c(c1)c(C(=O)CN1CCC3(CC1)OCCO3)c(C)n2C	9.5	0.1	27.4*	1.1
O=c1cc(-c2ccccc2)nc2c(-c3ccccc3)c(C(F)(F)F)[nH]n12	50.6*	5.5	i	.
Cn1cccc1C=NNC(=O)CSc1nc2ccccc2n1C	.	.	8.6	.
CC(=NNC(=O)c1ccc(C(C)(C)C)cc1)c1cccnc1	.	.	1.8	.
Cc1ccc(S(=O)(=O)N2CCCCC2)cc1NC(=O)CCc1nc2ccccc2c(=O)[nH]1	.	-5.6	5.2	3.4
CC(Cl)C(=O)Nc1cc(C(C)(C)C)nn1-c1ccccc1 (stereo not given)	-3.0	5.8	0.6	0.9
C[C@]12CCC[C@H](O1)[C@H]([C@@H](O)c1ccccc1)O2	.	.	3.7	-2.7
SMILES	UBC9 SUMO inh	CTSL1 counter	UCH37 inh	Neddylation inh
NC(=O)c1ccc(N=C2C(=O)Nc3ccc([N+](=O)[O-])cc32)cc1	62.8	108.8*	84.4*	-10.1
Cc1ccc(/C=N/NC(=S)NCCc2ccccc2)s1	16.4	-0.4	.	42.0*
Cc1ccc(-n2[nH]c(C)c(C=NNc3ccc([N+](=O)[O-])cc3[N+](=O)[O-])c2=O)cc1C	.	.	5.7	.
O=C1Nc2ccccc2C1=Nc1cccc([N+](=O)[O-])c1	5.7	-1.7	6.3	-23.8
COc1ccc(C=NN(C)C2=NS(=O)(=O)c3ccccc32)cc1	.	.	-452.8	.
CCc1ccccc1NC(=O)C1CCCN1S(=O)(=O)c1ccc(-c2ccc(=O)[nH]n2)s1 (stereo not given)	9.8	2.5	-0.6	-4.5
Cc1cccc(N2C(=O)N3[C@H]4c5ccccc5OC[C@@H]4[C@@H](c4ccccc4)[C@@]3(C)C2=O)c1	.	.	26.2*	-27.6
Cc1cc(C=NNC(=O)CC(=O)NC2CCCCC2)c(C)n1-c1ccc(Cl)cc1	.	.	6.0	.
CCC1CCCCN1CCCNC(=O)C1CC(=O)N(CCc2ccccc2)C1 (stereo not given)	10.1	27.6*	1.8	13.3
NC(=O)CSc1nnc2sc3ccccc3n12	17.6	5.0	24.4*	0.2
N=c1sccn1CC(=O)Nc1cccc2ccccc12	-1.2	1.7	20.3*	-14.8
Cc1cc(C=NNC(=O)C(O)(c2ccccc2)c2ccccc2)c(C)n1-c1ccccc1	.	.	-0.4	.
CCOC(=O)C1C(=O)NC(c2ccccc2)=NC1c1cccc(Br)c1 (stereo not given)	10.9	21.8*	-0.4	15.1
Cc1ccc(-c2ccc3nnc(SCC(=O)NCC4CCCO4)n3n2)cc1 (stereo not given)	32.5	2.1	-1.9	19.8
CCN(CC)S(=O)(=O)c1ccc(C(=O)NCC(=O)NN=Cc2ccccc2OC)cc1	.	.	0.5	.
COC(=O)C1CCCCN1C(=O)c1cc(COc2cccc3cnccc23)on1 (stereo not given)	5.6	2.1	.	47.0*
Cc1cc(C)c(NC(=O)COC(=O)c2ccc([N+](=O)[O-])s2)c(C)c1	8.3	6.8	4.0	-17.6
CCOC(=O)CC1CCCCN1C(=O)c1cc(COc2cccc3cnccc23)on1 (stereo not given)	21.2	-0.2	-64.8	55.6*
